Measured values as given in ChEMBL document CHEMBL2380302, “Synthesis of 3-O-propargylated betulinic acid and its 1,2,3-triazoles as potential apoptotic agents” (Eur J Med Chem, 2013).
pIC50: −log10 of the molar value. Active and inactive are the calls of the source. No cut-off for these calls is given here.

How the values were obtained:
HL-60 [1] = test: Ratio of betulinic acid IC50 to compound IC50 for human HL60 cells; assay type: functional
THP-1 [2] = test: Inhibition of cell invasion in human THP1 cells at 1 to 30 uM after 24 hrs by wound-healing assay; assay type: functional, cell-based
Procedure, shortened: (§1)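 THP-1 monolayers (3×10⁵ cells/mL/well) were scratched with a pipette tip and washed three times with PBS. Test samples were added for 24 h, then fresh medium was added until the control wound healed. Wounds were imaged with a 10× objective at 0 h and 24 h. Migration was quantified as the distance between wound edges.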

THP-1 [3] = test: Inhibition of cell migration in human THP1 cells at 1 to 30 uM after 24 hrs by wound-healing assay; assay type: functional, cell-based; procedure, shortened: as §1
HL-60 [4] = test: Induction of apoptosis in human HL60 cells assessed as DNA ladder formation at 20 to 30 uM after 24 hrs by DNA agarose gel electrophoresis; assay type: functional, cell-based
Procedure, shortened: (§2)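 DNA fragmentation assay in HL-60 cells (2 × 10⁶ cells/well) or CV-1 cells, treated for 24 h. Cells were lysed in Tris–HCl pH 8.0/NaCl/EDTA/Triton X-100 with proteinase K (200 µg/mL) at 50 °C for 1 h, then DNase-free RNase for 90 min. DNA was phenol:chloroform extracted and ethanol precipitated. Gels were 1% agarose in TAE at 80 V for 1.5 h. Camptothecin (5 µM, 6 h) served as positive control in HL-60.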

HL-60 [5] = test: Induction of apoptosis in human HL60 cells assessed as DNA ladder formation after 24 hrs by DNA agarose gel electrophoresis; assay type: functional; procedure, shortened: as §2
CV-1 = test: Induction of apoptosis in african green monkey CV1 cells assessed as DNA ladder formation at 10 to 60 uM after 24 hrs by DNA agarose gel electrophoresis; assay type: cell-based; conditions: chlorocebus aethiops, cv-1, 24 h; procedure, shortened: as §2
HL-60 [6] = test: Induction of apoptosis in human HL60 cells assessed as change in mitochondrial membrane potential after 24 hrs using rhodamine-123 staining by fluorescence based confocal microscopy analysis; assay type: functional, cell-based
Procedure, shortened: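 HL-60 cells (6 × 10⁴/mL/well) were treated for 24 h. Rhodamine-123 (1 µM) was added in serum-free medium 30 min before the end, in the dark. Cells were then washed and resuspended in PBS. Fluorescence loss was viewed by confocal microscopy with 488 nm laser excitation. Each experiment was done twice.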

THP-1 [7] = test: Inhibition of colony formation in human THP1 cells using crystal violet staining after 24 hrs by clonogenic assay; assay type: functional, cell-based
Procedure, shortened: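 THP-1 cells from log-phase culture were plated at clonogenic dilution. After 24 h they were treated for 24 h, then incubated for at least six potential divisions (colonies >50 cells). Colonies were fixed and stained with 6% glutaraldehyde plus 0.5% crystal violet for 30 min, washed with water and air-dried.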

HCT-15 [8] = test: Cytotoxicity against human HCT15 cells at 10 uM after 48 hrs by SRB assay; assay type: functional; conditions: HCT-15, 48 h, read-out: GI
SF-295 [9] = test: Cytotoxicity against human SF295 cells at 10 uM after 48 hrs by SRB assay; assay type: functional; conditions: SF-295, 48 h, read-out: GI
A549 [10] = test: Cytotoxicity against human A549 cells at 10 uM after 48 hrs by SRB assay; assay type: functional; conditions: A549, 48 h, read-out: GI
MCF7 [11] = test: Cytotoxicity against human MCF7 cells at 10 uM after 48 hrs by SRB assay; assay type: functional; conditions: MCF7, 48 h, read-out: GI
HEp-2 [12] = test: Cytotoxicity against human Hep2 cells at 10 uM after 48 hrs by SRB assay; assay type: functional; conditions: HEp-2, 48 h, read-out: GI
PC-3 [13] = test: Cytotoxicity against human PC3 cells at 10 uM after 48 hrs by SRB assay; assay type: functional; conditions: PC-3, 48 h, read-out: GI
DU-145 [14] = test: Cytotoxicity against human DU145 cells at 10 uM after 48 hrs by SRB assay; assay type: functional; conditions: DU-145, 48 h, read-out: GI
HL-60 [15] = test: Cytotoxicity against human HL60 cells at 10 uM after 48 hrs by SRB assay; assay type: functional; conditions: HL-60, 48 h, read-out: GI
THP-1 [16] = test: Cytotoxicity against human THP1 cells at 10 uM after 48 hrs by SRB assay; assay type: functional; conditions: THP-1, 48 h, read-out: GI
HCT-15 [17] = test: Cytotoxicity against human HCT15 cells at 30 uM after 48 hrs by SRB assay; assay type: functional; conditions: HCT-15, 48 h, read-out: GI
SF-295 [18] = test: Cytotoxicity against human SF295 cells at 30 uM after 48 hrs by SRB assay; assay type: functional; conditions: SF-295, 48 h, read-out: GI
A549 [19] = test: Cytotoxicity against human A549 cells at 30 uM after 48 hrs by SRB assay; assay type: functional; conditions: A549, 48 h, read-out: GI
MCF7 [20] = test: Cytotoxicity against human MCF7 cells at 30 uM after 48 hrs by SRB assay; assay type: functional; conditions: MCF7, 48 h, read-out: GI
HEp-2 [21] = test: Cytotoxicity against human Hep2 cells at 30 uM after 48 hrs by SRB assay; assay type: functional; conditions: HEp-2, 48 h, read-out: GI
PC-3 [22] = test: Cytotoxicity against human PC3 cells at 30 uM after 48 hrs by SRB assay; assay type: functional; conditions: PC-3, 48 h, read-out: GI
DU-145 [23] = test: Cytotoxicity against human DU145 cells at 30 uM after 48 hrs by SRB assay; assay type: functional; conditions: DU-145, 48 h, read-out: GI
HL-60 [24] = test: Cytotoxicity against human HL60 cells at 30 uM after 48 hrs by SRB assay; assay type: functional; conditions: HL-60, 48 h, read-out: GI
THP-1 [25] = test: Cytotoxicity against human THP1 cells at 30 uM after 48 hrs by SRB assay; assay type: functional; conditions: THP-1, 48 h, read-out: GI
HCT-15 [26] = test: Cytotoxicity against human HCT15 cells at 50 uM after 48 hrs by SRB assay; assay type: functional; conditions: HCT-15, 48 h, read-out: GI
SF-295 [27] = test: Cytotoxicity against human SF295 cells at 50 uM after 48 hrs by SRB assay; assay type: functional; conditions: SF-295, 48 h, read-out: GI
A549 [28] = test: Cytotoxicity against human A549 cells at 50 uM after 48 hrs by SRB assay; assay type: functional; conditions: A549, 48 h, read-out: GI
MCF7 [29] = test: Cytotoxicity against human MCF7 cells at 50 uM after 48 hrs by SRB assay; assay type: functional; conditions: MCF7, 48 h, read-out: GI
HEp-2 [30] = test: Cytotoxicity against human Hep2 cells at 50 uM after 48 hrs by SRB assay; assay type: functional; conditions: HEp-2, 48 h, read-out: GI
PC-3 [31] = test: Cytotoxicity against human PC3 cells at 50 uM after 48 hrs by SRB assay; assay type: functional; conditions: PC-3, 48 h, read-out: GI
HL-60 [32] = test: Cytotoxicity against human HL60 cells at 50 uM after 48 hrs by SRB assay; assay type: functional; conditions: HL-60, 48 h, read-out: GI
DU-145 [33] = test: Cytotoxicity against human DU145 cells at 50 uM after 48 hrs by SRB assay; assay type: functional; conditions: DU-145, 48 h, read-out: GI
THP-1 [34] = test: Cytotoxicity against human THP1 cells at 50 uM after 48 hrs by SRB assay; assay type: functional; conditions: THP-1, 48 h, read-out: GI
HCT-15 [35] = test: Cytotoxicity against human HCT15 cells after 48 hrs by SRB assay; assay type: functional, cell-based; conditions: HCT-15, 48 h
A549 [36] = test: Cytotoxicity against human A549 cells after 48 hrs by SRB assay; assay type: functional, cell-based; conditions: A549, 48 h
SF-295 [37] = test: Cytotoxicity against human SF295 cells after 48 hrs by SRB assay; assay type: functional, cell-based; conditions: SF-295, 48 h
MCF7 [38] = test: Cytotoxicity against human MCF7 cells after 48 hrs by SRB assay; assay type: functional, cell-based; conditions: MCF7, 48 h
HEp-2 [39] = test: Cytotoxicity against human Hep2 cells after 48 hrs by SRB assay; assay type: functional, cell-based; conditions: HEp-2, 48 h
PC-3 [40] = test: Cytotoxicity against human PC3 cells after 48 hrs by SRB assay; assay type: functional, cell-based; conditions: PC-3, 48 h
DU-145 [41] = test: Cytotoxicity against human DU145 cells after 48 hrs by SRB assay; assay type: functional, cell-based; conditions: DU-145, 48 h
HL-60 [42] = test: Cytotoxicity against human HL60 cells after 48 hrs by SRB assay; assay type: functional, cell-based; conditions: HL-60, 48 h
THP-1 [43] = test: Cytotoxicity against human THP1 cells after 48 hrs by SRB assay; assay type: functional, cell-based; conditions: THP-1, 48 h

## C=C(C)[C@@H]1CC[C@]2(C(=O)O)CC[C@]3(C)[C@H](CC[C@@H]4[C@@]5(C)CC[C@H](OCc6cn(-c7cccc8c(O)cccc78)nn6)C(C)(C)[C@@H]5CC[C@]43C)[C@@H]12
HL-60 [1]
  Ratio IC50: 5
THP-1 [2]
  inhibition: Active
THP-1 [3]
  inhibition: Active
HL-60 [4]
  Activity: Active
HL-60 [5]
  Activity: Dose-dependent effect
  MED: 20 µM
CV-1
  Activity: Non-toxic
HL-60 [6]
  Activity: Dose-dependent effect
THP-1 [7]
  inhibition: Dose-dependent effect
HCT-15 [8]
  inhibition of growth at 10 µM: 40%
SF-295 [9]
  inhibition of growth at 10 µM: 18%
A549 [10]
  inhibition of growth at 10 µM: 42%
MCF7 [11]
  inhibition of growth at 10 µM: 51%
HEp-2 [12]
  inhibition of growth at 10 µM: 45%
PC-3 [13]
  inhibition of growth at 10 µM: 35%
DU-145 [14]
  inhibition of growth at 10 µM: 38%
HL-60 [15]
  inhibition of growth at 10 µM: 63%
THP-1 [16]
  inhibition of growth at 10 µM: 51%
HCT-15 [17]
  inhibition of growth at 30 µM: 64%
SF-295 [18]
  inhibition of growth at 30 µM: 61%
A549 [19]
  inhibition of growth at 30 µM: 60%
MCF7 [20]
  inhibition of growth at 30 µM: 63%
HEp-2 [21]
  inhibition of growth at 30 µM: 63%
PC-3 [22]
  inhibition of growth at 30 µM: 61%
DU-145 [23]
  inhibition of growth at 30 µM: 69%
HL-60 [24]
  inhibition of growth at 30 µM: 95%
THP-1 [25]
  inhibition of growth at 30 µM: 82%
HCT-15 [26]
  inhibition of growth at 50 µM: 72%
SF-295 [27]
  inhibition of growth at 50 µM: 87%
A549 [28]
  inhibition of growth at 50 µM: 72%
MCF7 [29]
  inhibition of growth at 50 µM: 82%
HEp-2 [30]
  inhibition of growth at 50 µM: 74%
PC-3 [31]
  inhibition of growth at 50 µM: 94%
HL-60 [32]
  inhibition of growth at 50 µM: 98%
DU-145 [33]
  inhibition of growth at 50 µM: 86%
THP-1 [34]
  inhibition of growth at 50 µM: 92%
HCT-15 [35]
  pIC50: 4.82
A549 [36]
  pIC50: 4.80
SF-295 [37]
  pIC50: 4.60
MCF7 [38]
  pIC50: 5.05
HEp-2 [39]
  pIC50: 4.89
PC-3 [40]
  pIC50: 4.80
DU-145 [41]
  pIC50: 4.85
HL-60 [42]
  pIC50: 5.46
THP-1 [43]
  pIC50: 5.10
